This note sets out measurements from ChEMBL document CHEMBL4699422, “Synthesis and initial pharmacology of dual-targeting ligands for putative complexes of integrin alphaVbeta3 and PAR2” (RSC Med Chem, 2020).

Calls of active or inactive are those of the source. The rule behind the calls is not given here. Where a SMILES comes first, the peptide text is derived from it. [ ]: non-standard residue; d: D form. The star is where a group is joined. X1 = COCc1cn(CCOCCOCCOCCOCCOCCOCCN*)nn1; Orn = NCCC[C@H](N)C(=O)O; 2Furoyl = O=C(c1ccco1)*

The target in experiment [1] is T1, Proteinase-activated receptor 2 (Homo sapiens, UniProt P55085).
T1 sequence (P55085 whole entry): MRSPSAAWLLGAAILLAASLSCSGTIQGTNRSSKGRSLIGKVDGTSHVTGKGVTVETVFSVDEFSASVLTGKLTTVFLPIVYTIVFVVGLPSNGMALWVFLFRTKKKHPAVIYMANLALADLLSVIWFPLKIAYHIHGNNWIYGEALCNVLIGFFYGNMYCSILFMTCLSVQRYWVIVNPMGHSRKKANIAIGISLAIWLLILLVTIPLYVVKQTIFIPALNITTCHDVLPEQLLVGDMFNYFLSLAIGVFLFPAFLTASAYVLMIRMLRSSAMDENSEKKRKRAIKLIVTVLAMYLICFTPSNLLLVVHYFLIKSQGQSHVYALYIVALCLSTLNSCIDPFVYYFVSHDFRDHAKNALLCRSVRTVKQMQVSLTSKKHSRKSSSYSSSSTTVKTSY
The experiment can be described thus: Agonist activity at PAR2 in human EA.hy926 cells assessed as stimulation of calcium mobilization by Fluo-4-AM dye-based FLIPR assay. It counts as functional, cell-based, EA.hy 926. The method, boiled down:
(§1)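 EA.hy926 cells, passages 7–9, grown in DMEM (4.5 g/L glucose, 4 mM L-glutamine, 1 mM pyruvate, FBS, pen/strep). Calcium read on plate reader as normalized ΔRFU over basal. %Stimulation relative to 100 μM SLIGKV-NH₂ (100%). Curves fitted by 4-variable non-linear regression.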

The target in experiment [2] is T2, Integrin alpha-V/beta-3 (Homo sapiens) (UniProt P05106+P06756). The experiment can be described thus: Inhibition of Alexa Fluor 647 labelled fibronectin binding to integrin alphavbeta3 receptor (unknown origin) expressed in HEK293FT cells at 5 uM preincubated for 10 mins followed by fibronectin addition and measured after 30 mins by flow cytometric analysis. It counts as cell-based. The conditions noted are these: filed as antagonist, time 40.0 min. The method, boiled down: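 HEK293FT co-transfected with αV and β3 constructs (≥24 h), in HBSGB (20 mM HEPES pH 7.4, 150 mM NaCl, 5.5 mM glucose, 1% BSA). Cells ± 5 or 50 μM ligand 10 min at 25 °C in 0.2 mM CaCl₂/2 mM MnCl₂ (activating), then Alexa647-Fn (15 μg/mL) plus Alexa488 anti-β3 AP3, 30 min at 25 °C. Resting control in 1 mM Ca²⁺/1 mM Mg²⁺. Flow cytometry on AP3-positive cells; Fn MFI expressed as % of AP3 MFI.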
(In general: In flow cytometry, cells or beads pass a laser one at a time.)

Experiment [3] has as its target T2, Integrin alpha-V/beta-3 (Homo sapiens). Kind of experiment: Antagonist activity at integrin alphavbeta3 receptor in HUVEC cells assessed as inhibition of cell adhesion to human vitronectin at 50 uM preincubated for 30 mins followed by transferring to vitronectin coated plates and measured after 1 hr by DAPI staining based inverted fluorescence microscopic analysis. Particulars: filed as antagonist, time 90.0 min. The method, boiled down:
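Wells coated overnight at 4 °C with 20 μg/mL human vitronectin in PBS pH 7.4, blocked with 1% BSA 1 h at 37 °C. HUVEC washed, in DMEM, treated ± 50 μM ligand 30 min at 25 °C, seeded, 1 h at 37 °C. Washed 3× PBS, fixed 3.7% formaldehyde 5 min, nuclei DAPI-stained (5 μg/mL), imaged at 10×.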

The target in experiment [4] is Proteinase-activated receptor 2 (Homo sapiens) (UniProt P55085). Kind of experiment: (§2) Agonist activity at PAR2 in human EA.hy926 cells assessed as stimulation of calcium mobilization preincubated for 2 hrs with LPS and 30 mins with cRGD followed by compound addition by Fluo-4-AM dye-based FLIPR assay. The experiment is classed as functional, cell-based. Particulars: EA.hy 926, filed as agonist. For orientation: Calcium assays in cells follow changes in intracellular calcium, usually with a dye or a luminescent sensor.

Experiment [5] has the same target. The experiment can be described thus: (§3) Agonist activity at PAR2 in human EA.hy926 cells assessed as stimulation of calcium mobilization treated with cRGD for 30 mins prior to compound addition by Fluo-4-AM dye-based FLIPR assay. It counts as functional, cell-based. Particulars: EA.hy 926, filed as agonist. The method, boiled down: as §1
For experiment [6] the target is unchanged. Kind of experiment: (§4) Agonist activity at PAR2 in human EA.hy926 cells assessed as stimulation of calcium mobilization preincubated for 2 hrs with LPS followed by compound addition in absence of cRGD by Fluo-4-AM dye-based FLIPR assay. The experiment is classed as functional, cell-based. Particulars: EA.hy 926, filed as agonist.
The target in experiment [7] is T1, Proteinase-activated receptor 2. The experiment is described as §2. The experiment is classed as functional, cell-based, EA.hy 926.
Experiment [8] shares this target. The description is as §3. The experiment is classed as functional, cell-based, EA.hy 926. The method, boiled down:
as §1

Experiment [9] has the same target. The experiment is described as §4. It counts as functional, cell-based, EA.hy 926.

As a reminder, the EC50 is the concentration giving half of the maximal effect. `CC[C@H](C)[C@H](NC(=O)[C@H](CC(C)C)NC(=O)c1ccco1)C(=O)NCC(=O)N[C@@H](CCCNC(=N)N)C(=O)N[C@@H](CC(C)C)C(=O)N[C@@H](CCCN)C(=O)NCCOCCOCCOCCOCCOCCOCCOCCOCCOCCOCCOCCOCCOCCOCCOCCOCCOCCOCCOCCOCCOCCOCCOCCn1cc(C[C@H]2CN[C@@H](CCCNC(=N)N)C(=O)NCC(=O)N[C@@H](CC(=O)O)C(=O)N[C@H](Cc3ccccc3)C(=O)N2)nn1`: in experiment [1], the EC50 came to 130 nM. In addition, the inhibition entry in experiment [2] and in experiment [3] was “Active” throughout.

Regarding `COc1ccnc(NCCCOc2ccc(C[C@@H](CC(=O)O)NC(=O)c3ccc(OCc4cn(CCOCCOCCOCCOCCOCCOCCNC(=O)[C@@H](NC(=O)[C@H](CC5CCCCC5)NC(=O)c5ccno5)C5CCCCC5)nn4)cc3)cc2)c1`, the outcome in experiment [4], in [5] and in experiment [6] was Active. Besides, in experiment [1], the concentration giving a half-maximal response (EC50) was determined as 1200 nM. The inhibition entry in experiment [3] is “Active”.

Turning to `CC[C@H](C)[C@H](NC(=O)[C@H](CC(C)C)NC(=O)c1ccco1)C(=O)NCC(=O)N[C@@H](CCCN=C(N)N)C(=O)N[C@@H](CC(C)C)C(=O)N[C@@H](CCCN)C(N)=O` (2Furoyl-LIGRL[Orn]-NH2), in experiment [1], the EC50 came to 350 nM.

Turning to `CC[C@H](C)[C@H](NC(=O)[C@H](CC(C)C)NC(=O)c1ccco1)C(=O)NCC(=O)N[C@@H](CCCNC(=N)N)C(=O)N[C@@H](CC(C)C)C(=O)N[C@@H](CCCN)C(=O)NCCOCCOCCOCCOCCOCCOCCn1cc(COC)nn1` (2Furoyl-LIGRL[Orn]-X1), the EC50 in experiment [1] is 73 nM.

On to `N=C(N)NCCC[C@@H]1NC[C@H](Cc2cn(CCOCCOCCOCCOCCOCCOCCOCCOCCOCCOCCOCCOCCOCCOCCOCCOCCOCCOCCOCCOCCOCCOCCOCCNC(=O)[C@@H](NC(=O)[C@H](CC3CCCCC3)NC(=O)c3ccno3)C3CCCCC3)nn2)NC(=O)[C@@H](Cc2ccccc2)NC(=O)[C@H](CC(=O)O)NC(=O)CNC1=O`, for which the concentration for a half-maximal effect (EC50) in experiment [7] worked out at 1200 nM; in experiment [8], 1200 nM; in experiment [1] it was 2500 nM; in [9], 3500 nM. Besides, the inhibition result in [2] and in experiment [3] was “Active” throughout.

As for `COCc1cn(CCOCCOCCOCCOCCOCCOCCNC(=O)[C@@H](NC(=O)[C@H](CC2CCCCC2)NC(=O)c2ccno2)C2CCCCC2)nn1`, the concentration giving a half-maximal response (EC50) in experiment [1] was 890 nM.

`CC[C@H](C)[C@H](NC(=O)[C@H](CC(C)C)NC(=O)c1ccco1)C(=O)NCC(=O)N[C@@H](CCCNC(=N)N)C(=O)N[C@@H](CC(C)C)C(=O)N[C@@H](CCCN)C(=O)NCCOCCOCCOCCOCCOCCOCCOCCOCCn1cc(C[C@H]2CN[C@@H](CCCNC(=N)N)C(=O)NCC(=O)N[C@@H](CC(=O)O)C(=O)N[C@H](Cc3ccccc3)C(=O)N2)nn1`: the concentration for a half-maximal effect (EC50) in [1] is 62 nM.
